Calls of active or inactive are those of the source. The calls are words filed in the database; no cut-off is given here.
How the values were obtained:
NCI-H1650 = assay: Antiproliferative activity against human NCI-H1650 cells harboring EGFR mutant assessed as reduction in cell viability incubated for 24 hrs by MTT assay; format: functional, cell-based; conditions: NCI-H1650, 24 h
Summary of the method: (§1)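 Cells seeded at 3,500 per well in 10% FBS and left overnight, then exposed to test agent or vehicle in 5% FBS for 24 h. MTT added for 1 h, then medium swapped for DMSO and absorbance read at 560 nm. Viability given as percent of vehicle-treated control. Run in triplicate.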

PC-9 [1] = assay: Down regulation of PKM2 expression in human PC9 cells incubated for 24 hrs by Western blot analysis; format: functional, cell-based
Summary of the method: (§2)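 PC-9 cells seeded at 5 × 10^5 cells/mL; after 24 h given 0–1 µM compound or DMSO for 24 h. Lysates run on 10% SDS-PAGE, transferred to nitrocellulose, probed for PKM2, EGFR, p-STAT3, STAT3, p-β-catenin, β-catenin and β-actin with HRP secondaries, ECL detection.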

Pyruvate kinase PKM [2] = target: T1, Pyruvate kinase PKM (Homo sapiens, UniProt P14618); assay: Inhibition of PKM2 in human PC9 cells assessed as decrease in extracellular acidification rate preincubated for 4 hrs followed by glucose/oligomycin/2-DG addition and measured after 1 hr by seahorse XFe96 analyser based assay; format: cell-based
Summary of the method: (§3)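 PC-9 cells, 5 × 10^4 per well, seeded 24 h ahead, then treated with DMSO or compound at 0.25, 0.5 or 1 µM for 4 h at 37 °C. Cells held 1 h without CO2 in glycolysis medium. Seahorse glycolysis stress test with serial injections of 10 mM glucose, oligomycin and 50 mM 2-DG; ECAR and OCR recorded together. Six wells per point.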

Mus musculus [3] = assay: In vivo inhibition of PKM2 in human PC9 cells xenografted in athymic nude mouse assessed as reduction in STAT3 expression at 10 mg/kg, ip administered once daily for 25 days measured post-last dose by Western blot analysis; format: functional, organism-based
Summary of the method: (§4)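 Tumors from PC-9 xenograft nude mice given 10 mg/kg i.p. daily or vehicle for 25 days (n = 8 per group) were lysed for Western blots of PKM2, EGFR, Stat3 and β-catenin. Bands quantified by ImageJ and normalized to GAPDH.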

Pyruvate kinase PKM [4] = target: T1, Pyruvate kinase PKM; assay: Binding affinity to PKM2 in human PC9 cells incubated for 1 hr by ABPP-SILAC assay; format: cell-based
Summary of the method: (§5)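 PC-9 cells passaged at least six times in SILAC DMEM with 10% dialyzed FBS plus 100 µg/mL light or 13C/15N-labeled Arg/Lys. Heavy cells got ABPP probe (1 µM) and light cells DMSO, 1 h at 37 °C. Cells mixed 1:1, sonicated, spun at 100,000g, protein normalized to 1 mg/mL. Click biotin-azide, streptavidin bead pulldown 16 h at 4 °C, SDS-PAGE, on-bead trypsin digestion, LC-MS/MS.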

[5] = target: T2, Malonate--CoA ligase ACSF3, mitochondrial (Homo sapiens) (UniProt Q4G176); assay: Binding affinity to ACSF3 in human PC9 cells incubated for 1 hr by ABPP-SILAC assay; format: cell-based; summary of the method: as §5
T2 sequence (whole entry): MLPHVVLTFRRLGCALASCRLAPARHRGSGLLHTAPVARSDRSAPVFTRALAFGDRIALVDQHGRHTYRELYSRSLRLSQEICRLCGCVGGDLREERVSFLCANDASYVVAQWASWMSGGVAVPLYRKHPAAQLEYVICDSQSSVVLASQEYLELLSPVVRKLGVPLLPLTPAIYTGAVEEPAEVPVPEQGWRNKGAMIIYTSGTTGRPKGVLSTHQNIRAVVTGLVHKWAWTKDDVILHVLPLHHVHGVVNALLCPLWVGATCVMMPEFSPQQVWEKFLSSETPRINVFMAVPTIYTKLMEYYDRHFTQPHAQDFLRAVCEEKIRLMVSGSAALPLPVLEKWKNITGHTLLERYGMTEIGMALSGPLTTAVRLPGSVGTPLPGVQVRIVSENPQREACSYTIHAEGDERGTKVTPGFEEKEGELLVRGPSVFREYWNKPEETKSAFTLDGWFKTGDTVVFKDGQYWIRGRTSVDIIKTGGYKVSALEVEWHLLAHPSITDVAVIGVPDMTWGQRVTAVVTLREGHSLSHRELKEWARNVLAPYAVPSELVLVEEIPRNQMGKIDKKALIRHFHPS

Pyruvate kinase PKM [6] = target: T1, Pyruvate kinase PKM; assay: Inhibition of PKM2 in human PC9 cells assessed as reduction in beta-catenin phosphorylation incubated for 24 hrs by Western blot analysis; format: cell-based; summary of the method: as §2
Pyruvate kinase PKM [7] = target: T1, Pyruvate kinase PKM; assay: Inhibition of PKM2 in human PC9 cells assessed as increase in oxygen consumption rate at 0.25 to 1 uM preincubated for 4 hrs followed by glucose/oligomycin/2-DG addition and measured after 1 hr by seahorse XFe96 analyser based assay; format: cell-based; summary of the method: as §3
Pyruvate kinase PKM [8] = target: T1, Pyruvate kinase PKM; assay: Binding affinity to recombinant human N-terminal His6-tagged PKM2 expressed in Escherichia coli BL21 (DE3) assessed as Cys317-adduct formation by NanoLC-MS/MS analysis
Summary of the method: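 In-house His-tag PKM2 from E. coli BL21(DE3), purified by Ni-NTA then Superdex 200, treated with compound. Reduced with 30 mM DTT at 37 °C for 1 h, alkylated with 30 mM iodoacetamide for 1 h in the dark, trypsin 1:30 w/w overnight at 37 °C. Digests from 6 experiments pooled, 48 nanoLC-MS/MS runs in data-dependent mode, Orbitrap MS1.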

Pyruvate kinase PKM [9] = target: T1, Pyruvate kinase PKM; assay: Inhibition of PKM2 in human PC9 cells assessed as reduction in STAT3 phosphorylation incubated for 24 hrs by Western blot analysis; format: cell-based; summary of the method: as §2
PC-9 [10] = assay: Antitumor activity against human PC9 cells xenografted in athymic nude mouse assessed as reduction in tumor weight at 10 mg/kg, ip administered once daily for 25 days measured post-last dose; format: functional, organism-based
Summary of the method: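 Female nude mice, 6 weeks old, given s.c. 1 × 10^6 PC-9 cells in Matrigel (1:1). From day 7, once-daily i.p. vehicle or 10 mg/kg compound in sterile water with 0.5% methylcellulose and 0.1% Tween-80, n = 8 per group, for 25 days. Tumor volume and body weight followed, tumors weighed at end.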

Pyruvate kinase PKM [11] = target: T1, Pyruvate kinase PKM; assay: Inhibition of PKM2 in human PC9 cells at 0.25 uM using PEP as substrate incubated for 6 hrs by OxiRed probe-based colorimetric analysis; format: cell-based
Summary of the method: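 PC-9 cells seeded at 5 × 10^5 cells/mL, after 24 h given 0.25 µM compound or DMSO for 6 h. Lysate pyruvate kinase activity read with a colorimetric kit measuring H2O2 made from PEP and […] through PK and then pyruvate oxidase. n = 3.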

PC-9 [12] = assay: Induction of basal oxygen consumption rate in human PC9 cells at 0.25 to 1 uM measured after 4 hrs in absence of glucose by seahorse XF96 flux analyser based assay; format: functional, cell-based; summary of the method: as §3
Mus musculus [13] = assay: In vivo inhibition of PKM2 in human PC9 cells xenografted in athymic nude mouse assessed as reduction in beta-catenin expression at 10 mg/kg, ip administered once daily for 25 days measured post-last dose by Western blot analysis; format: functional, organism-based; summary of the method: as §4
Mus musculus [14] = assay: In vivo inhibition of PKM2 in human PC9 cells xenografted in athymic nude mouse assessed as reduction in PKM2 expression at 10 mg/kg, ip administered once daily for 25 days measured post-last dose by Western blot analysis; format: functional, organism-based; summary of the method: as §4
NCI-H460 = assay: Antiproliferative activity against human H460 cells expressing wild type EGFR assessed as reduction in cell viability incubated for 24 hrs by MTT assay; format: functional, cell-based; conditions: NCI-H460, 24 h; summary of the method: as §1

T1 sequence (P14618 2-531 limits assumed): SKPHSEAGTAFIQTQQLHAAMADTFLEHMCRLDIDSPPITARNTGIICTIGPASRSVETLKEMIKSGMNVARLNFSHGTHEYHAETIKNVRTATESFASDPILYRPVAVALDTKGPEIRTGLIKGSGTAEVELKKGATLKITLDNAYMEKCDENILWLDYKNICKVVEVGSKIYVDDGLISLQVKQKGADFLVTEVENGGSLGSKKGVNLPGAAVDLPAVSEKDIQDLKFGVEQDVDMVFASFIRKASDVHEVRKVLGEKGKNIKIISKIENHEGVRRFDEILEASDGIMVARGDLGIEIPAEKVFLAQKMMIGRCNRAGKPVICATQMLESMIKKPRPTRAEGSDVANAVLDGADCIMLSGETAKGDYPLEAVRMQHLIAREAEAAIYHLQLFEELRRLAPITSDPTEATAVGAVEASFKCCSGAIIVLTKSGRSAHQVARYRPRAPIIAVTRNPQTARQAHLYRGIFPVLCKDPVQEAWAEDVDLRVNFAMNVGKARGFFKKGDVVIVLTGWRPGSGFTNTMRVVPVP

In the case of C#CC(=O)Nc1ccc(-n2nc(CCC(=O)NC)cc2-c2ccc(-c3ccc(C(F)(F)F)cc3)cc2)cc1, the IC50 (NCI-H1650) is reported as 200 nM, the Activity (PC-9 [1]) is reported as “Dose-dependent effect” and the inhibition (Pyruvate kinase PKM [2]) is reported as “Dose-dependent effect”. For the same compound, the inhibition (Mus musculus [3]) was “Active”, the Activity (Pyruvate kinase PKM [4]) was “Active” and the Activity [5] was “Active”. For the same compound, the inhibition (Pyruvate kinase PKM [6]) was “Dose-dependent effect”, the inhibition (Pyruvate kinase PKM [7]) was “Active” and the Activity (Pyruvate kinase PKM [8]) was “Active”. The inhibition (Pyruvate kinase PKM [9]) was “Dose-dependent effect”, the Activity (PC-9 [10]) was “Active” and the inhibition (Pyruvate kinase PKM [11]) was “Active”. The Activity (PC-9 [12]) was “Active”, the inhibition (Mus musculus [13]) was “Active” and the inhibition (Mus musculus [14]) was “Active”. The IC50 (NCI-H460) was 1500 nM.
